Results on one compound are retold here after ChEMBL document CHEMBL3259792 (Eur J Med Chem, 2014).

In series [1] the test system is Human immunodeficiency virus 1. In words: Ratio of AZT EC50 to compound EC50 for HIV1 harboring reverse transcriptase K103N mutant infected in human MT4 cells. In kind it is functional.
Series [2] addresses Human immunodeficiency virus type 1 reverse transcriptase (Human immunodeficiency virus 1, UniProt Q72547, K103N). In words: Inhibition of HIV1 wild-type reverse transcriptase K103N mutant using [3H]dTTP by scintillation counting.
Series [3] has as its target T1, Human immunodeficiency virus type 1 reverse transcriptase (Human immunodeficiency virus 1, UniProt Q72547). In words: Inhibition of HIV1 wild-type reverse transcriptase using [3H]dTTP by scintillation counting.
In series [4] the test system is Human immunodeficiency virus 1. Briefly: Ratio of efavirenz EC50 to compound EC50 for HIV1 harboring reverse transcriptase L100I mutant infected in human MT4 cells. In kind it is functional.
The target of series [5] is Human immunodeficiency virus type 1 reverse transcriptase (Human immunodeficiency virus 1, UniProt Q72547, L100I). Briefly: Inhibition of HIV1 wild-type reverse transcriptase L100I mutant using [3H]dTTP by scintillation counting. In a few lines:
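RNA-dependent DNA polymerase activity of recombinant RT (2–4 nM) on poly(rA)/oligo(dT) 10:1 with [3H]dTTP (1 Ci/mmol). Incubation at 37 °C. Acid-insoluble radioactivity collected on GF/C filters after 5% cold TCA, counted by scintillation.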

The subject of series [6] is Human immunodeficiency virus 1. Briefly: Ratio of EC50 for HIV1 harboring reverse transcriptase Y181C mutant to EC50 for wild type HIV1 NL4.3. In kind it is functional. The gist of the method:
(§1)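 Fold change is the EC50 against the named mutant strain divided by the EC50 against wild-type HIV-1 NL4-3. […] Means of 2–3 independent experiments in triplicate.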

For series [7], the system named is Human immunodeficiency virus 1. Briefly: Antiviral activity against HIV1 harboring reverse transcriptase Y181C mutant infected in human MT4 cells assessed as inhibition of virus-induced cell death measured after 5 days of infection by MTT method. Type of series: functional, organism-based. The following applies: Human immunodeficiency virus 1, MT4, 120 h. The gist of the method:
(§2)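 MT-4 cells infected with the named NNRTI-resistant HIV-1 RT mutant strain, in the presence of a range of compound concentrations. Viable cells counted at day 5 post-infection by tetrazolium (MTT) colorimetry. […] Mean of 2–3 independent experiments, each in triplicate.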
Background: Formazan colour is commonly taken as a measure of viable cells.

For series [8], the system named is Human immunodeficiency virus 1. Briefly: Ratio of efavirenz EC50 to compound EC50 for HIV1 harboring reverse transcriptase K103N mutant infected in human MT4 cells. In kind it is functional.
The subject of series [9] is Human immunodeficiency virus 2. In words: Antiviral activity against HIV-2 ROD infected in human CEM cells assessed as protection of cells monitored by giant cell formation by microscopy. In kind it is functional, organism-based. Particulars: Human immunodeficiency virus 2, ISOLATE ROD, CCRF-CEM. The gist of the method:
(§3)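 Human CEM cultures (~3 × 10⁵ cells/mL) infected with ~100 CCID₅₀ per mL of HIV-1 IIIB or HIV-2 ROD, seeded with serial compound dilutions. Incubated 4 days at 37 °C; syncytium (giant cell) formation scored by microscopy. EC₅₀ = concentration protecting cells from viral cytopathicity by 50%. Means of two to three independent experiments, each in triplicate.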

For series [10], the system named is Human immunodeficiency virus 1. In words: Ratio of efavirenz EC50 to compound EC50 for HIV1 harboring reverse transcriptase Y181C mutant infected in human MT4 cells. Type of series: functional.
Series [11] can be described thus: Selectivity index, ratio of CC50 for human MT4 cells to EC50 for HIV1 NL4.3 infected in human MT4 cells. In kind it is toxicity, cell-based. The following applies: read-out: Ratio CC50/EC50. In a few lines: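 Ratio CC₅₀/EC₅₀. CC₅₀ is from mock-infected MT-4 cells and EC₅₀ from HIV-1 NL4-3-infected MT-4 cells, both read by MTT at day 5 post-infection.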
In series [12] the test system is Human immunodeficiency virus 1. In words: Antiviral activity against HIV1 harboring reverse transcriptase K103N mutant infected in human MT4 cells assessed as inhibition of virus-induced cell death measured after 5 days of infection by MTT method. Type of series: functional, organism-based. Particulars: Human immunodeficiency virus 1, MT4, 120 h. In a few lines:
as §2

In series [13] the test system is Human immunodeficiency virus 1. Briefly: Antiviral activity against HIV1 3B infected in human CEM cells assessed as protection of cells monitored by giant cell formation by microscopy. Type of series: functional, organism-based. The following applies: Human immunodeficiency virus 1, 3B, CCRF-CEM. In a few lines:
as §3

The nature of series [14]: Cytotoxicity against human MT4 cells assessed as cell viability by MTT assay. In kind it is cell-based. The gist of the method: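 Mock-infected MT-4 cells exposed to a range of compound concentrations. Viable cells measured by MTT colorimetry at day 5. CC₅₀ = concentration causing 50% death of non-infected cells. Means of two to three independent experiments, each in triplicate.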

The test system of series [15] is Human immunodeficiency virus 1. Briefly: Ratio of EC50 for HIV1 harboring reverse transcriptase […] mutant to EC50 for wild type HIV1 NL4.3. In kind it is functional. In a few lines: as §1
The test system of series [16] is Human immunodeficiency virus 1. In words: Antiviral activity against HIV1 harboring reverse transcriptase […] mutant infected in human MT4 cells assessed as inhibition of virus-induced cell death measured after 5 days of infection by MTT method. The following applies: Human immunodeficiency virus 1, MT4, 120 h. Type of series: functional, organism-based. The gist of the method: as §2

Series [17] has as its system Human immunodeficiency virus 1. Briefly: Ratio of EC50 for HIV1 harboring reverse transcriptase K103N/Y181C double mutant to EC50 for wild type HIV1 NL4.3. Type of series: functional. The gist of the method: as §1
Series [18] relates to Human immunodeficiency virus 1. Briefly: Antiviral activity against HIV1 harboring reverse transcriptase K103N/Y181C double mutant infected in human MT4 cells assessed as inhibition of virus-induced cell death measured after 5 days of infection by MTT method. In kind it is functional, organism-based. The following applies: Human immunodeficiency virus 1, MT4, 120 h. In a few lines: as §2

Series [19] has as its target T1, Human immunodeficiency virus type 1 reverse transcriptase. In words: Inhibition of HIV1 wild-type reverse transcriptase Y181I/Y181C mutant using [3H]dTTP by scintillation counting.
Series [20] has as its system Human immunodeficiency virus 1. Briefly: Ratio of EC50 for HIV1 harboring reverse transcriptase K103N mutant to EC50 for wild type HIV1 NL4.3. In kind it is functional. In a few lines:
as §1

Series [21] relates to Human immunodeficiency virus 1. Briefly: Antiviral activity against HIV1 NL4.3 infected in human MT4 cells assessed as inhibition of virus-induced cell death measured after 5 days of infection by MTT method. Type of series: functional, organism-based. The following applies: Human immunodeficiency virus 1, NL4.3, MT4, 120 h. The gist of the method:
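Lymphoid MT-4 cells (NIH AIDS Reagent Program) infected with HIV-1 NL4-3 in the presence of varying compound concentrations. On day 5 post-infection, viable cells were counted by MTT tetrazolium colorimetry. EC₅₀ = concentration inhibiting virus-induced cell death by 50%. Means of two to three independent experiments, each in triplicate.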

Usually IC50 stands for the concentration at which inhibition is half-maximal. Higher therefore signals weaker potency. For orientation: EC50 means the concentration giving half of the maximal effect. Usually CC50 stands for the concentration giving 50% cytotoxicity. As for `Cc1cc(C)cc(S(=O)(=O)c2c(C(=O)NCc3cccc(F)c3)[nH]c3ccc(Cl)cc23)c1`, the Ratio EC50 was more than 3 in series [1]; 10 in series [4]; 6.3 in series [6]; more than 546 in series [8]; 37 in [10]; 7.4 in series [15]. The “Ratio EC50” value in series [17] is on record as 20391; in [20] it was 6.5. Further, the IC50 in series [2] is 0.16 µM; in series [3] it was 0.07 µM; in series [5], 0.04 µM; in series [19] it was more than 20 µM. The half-maximal effective concentration (EC50) in series [7] was 0.0043 µM; in series [9], more than 10 µM; in [12] it was 0.0044 µM; in [13], 0.0043 µM; in series [16], 0.005 µM; in series [18], 13.9 µM. In [21], the EC50 stood at 0.00068 µM. Also, the selectivity ratio in series [11] was more than 78100. For the same compound, the CC50 in [14] is more than 53.1 µM.
